Experimental data as given in article PMC9056854 (RSC Advances, 2020).

Assay: Thermal denaturation study
Assay type: physicochemical
Conditions: 3 μM duplex, 10 mM sodium phosphate (pH 7.0), 100 mM NaCl; relative to siRNA 1
Summary of the method: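 UV melting of duplexes at 3 μM in 10 mM sodium phosphate (pH 7.0) with 100 mM NaCl, heated at 0.5 °C min−1. ΔTm is the Tm of the peptide-conjugated duplex minus the Tm of the unmodified duplex.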

Row | Substance | ΔTm [Tm(siRNAmod) − Tm(siRNAunmod)]
1 | 5′-GGCCUUUCACUACUCCUACTTR^E-R8A7-3′ [siRNA 3] | +0.5 °C
2 | 5′-GGCCUUUCACUACUCCUACTTR^E-R8G7-3′ [siRNA 2] | +0.9 °C
